From ChEMBL document CHEMBL1156296, “Development of novel, highly potent inhibitors of V-RAF murine sarcoma viral oncogene homologue B1 (BRAF): increasing cellular potency through optimization of a distal heteroaromatic group” (J Med Chem, 2010)

What was measured:
[1] = Tmax in BALB/cAnNCrl mouse at 10 mg/kg, po; type: ADME, organism-based; set-up: dose 10 mg/kg, route oral; details: in vivo
Procedure, shortened: (§1)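 Female BALB/cAnNCrl mice, at least 6 weeks old, dosed once by oral gavage at 10 mL/kg in DMSO/water 1:19 v/v. Blood was taken at six or eight time points from 15 min to 18 or 24 h, three mice per time point, by terminal cardiac puncture under halothane or isoflurane into heparinized syringes. Plasma was snap frozen and stored at -70 °C.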

[2] = Cmax in BALB/cAnNCrl mouse at 10 mg/kg, po; type: ADME, organism-based; set-up: dose 10 mg/kg, route oral; details: in vivo; procedure, shortened: as §1
[3] = Growth inhibition of human WM266.4 cells expressing BRAF V600E mutant after 5 days by SRB assay; type: functional; details: WM 266-4, 120 h
[4] = Oral bioavailability in BALB/cAnNCrl mouse at 10 mg/kg; type: ADME, organism-based; details: in vivo
Procedure, shortened: (§2)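 Female BALB/cAnNCrl mice, at least 6 weeks old. The oral arm was gavage at 10 mL/kg in DMSO/water 1:19. The iv arm was 2 mg/kg (~4 μmol/kg) at 10 mL/kg in DMSO/Tween-20/water 10:1:89, sampled at seven or eight points from 5 min to 18 or 24 h. Three mice per time point, terminal cardiac blood, plasma.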

[5] = biological target: T1, Serine/threonine-protein kinase B-raf (Homo sapiens, UniProt P15056, V600E); assay: Inhibition of human BRAF V600E mutant expressed in baculovirus system
Procedure, shortened: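 Isolated purified V600E BRAF kinase with a 45 min incubation. Enzyme inhibition measured and IC50 derived. Run in triplicate, with one compound measured once.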

[6] = Half life in BALB/cAnNCrl mouse at 10 mg/kg, po; type: ADME, organism-based; set-up: dose 10 mg/kg, route oral; details: in vivo; procedure, shortened: as §1
[7] = biological target: T1, Serine/threonine-protein kinase B-raf; assay: Inhibition of BRAF V600E mutant ERK phosphorylation in human WM266.4 cells; type: cell-based
Procedure, shortened: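 WM266.4 melanoma cells, which carry mutant V600E BRAF, exposed to inhibitor for 6 h. ERK phosphorylation (pERK) measured and IC50 derived. Run in triplicate, with a few compounds measured once.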

[8] = Growth inhibition of human WM266.4 cells expressing BRAF V600E mutant after 96 hrs by SRB assay
[9] = Growth inhibition of wild type human WM1361 cells after 5 days by SRB assay; details: WM1361, 120 h
[10] = Selectivity ratio of GI50 for human WM266.4 cells expressing BRAF V600E mutant to GI50 for human WM1361 cells
[11] = Oral bioavailability in BALB/cAnNCrl mouse at 20 mg/kg; type: ADME, organism-based; details: in vivo; procedure, shortened: as §2
[12] = Metabolic stability in mouse liver microsomes; type: ADME, Microsome
Procedure, shortened: (§3)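 Phase I microsomal incubation of compound at 10 μM for 30 min, stopped with 3 volumes of methanol containing 500 nM roscovitine as internal standard. Parent and metabolites were measured by LC-MS, positive-ion electrospray, on a polar reversed-phase column.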

[13] = Tmax in BALB/cAnNCrl mouse at 20 mg/kg, po; type: ADME, organism-based; set-up: dose 20 mg/kg, route oral; details: in vivo; procedure, shortened: as §1
[14] = tested on: Liver microsomes; assay: Metabolic stability in human liver microsomes; type: ADME, Microsome; procedure, shortened: as §3
[15] = Half life in BALB/cAnNCrl mouse at 20 mg/kg, po; type: ADME, organism-based; set-up: dose 20 mg/kg, route oral; details: in vivo; procedure, shortened: as §1
[16] = Cmax in BALB/cAnNCrl mouse at 20 mg/kg, po; type: ADME, organism-based; set-up: dose 20 mg/kg, route oral; details: in vivo; procedure, shortened: as §1
[17] = Ratio of plasma concentration in Crl:CD1-Foxn1nu mouse to GI50 for human WM266.4 cells xenografted in Crl:CD1-Foxn1nu mouse; type: ADME; details: in vivo

T1 sequence (P15056 2-766 V600E limits assumed): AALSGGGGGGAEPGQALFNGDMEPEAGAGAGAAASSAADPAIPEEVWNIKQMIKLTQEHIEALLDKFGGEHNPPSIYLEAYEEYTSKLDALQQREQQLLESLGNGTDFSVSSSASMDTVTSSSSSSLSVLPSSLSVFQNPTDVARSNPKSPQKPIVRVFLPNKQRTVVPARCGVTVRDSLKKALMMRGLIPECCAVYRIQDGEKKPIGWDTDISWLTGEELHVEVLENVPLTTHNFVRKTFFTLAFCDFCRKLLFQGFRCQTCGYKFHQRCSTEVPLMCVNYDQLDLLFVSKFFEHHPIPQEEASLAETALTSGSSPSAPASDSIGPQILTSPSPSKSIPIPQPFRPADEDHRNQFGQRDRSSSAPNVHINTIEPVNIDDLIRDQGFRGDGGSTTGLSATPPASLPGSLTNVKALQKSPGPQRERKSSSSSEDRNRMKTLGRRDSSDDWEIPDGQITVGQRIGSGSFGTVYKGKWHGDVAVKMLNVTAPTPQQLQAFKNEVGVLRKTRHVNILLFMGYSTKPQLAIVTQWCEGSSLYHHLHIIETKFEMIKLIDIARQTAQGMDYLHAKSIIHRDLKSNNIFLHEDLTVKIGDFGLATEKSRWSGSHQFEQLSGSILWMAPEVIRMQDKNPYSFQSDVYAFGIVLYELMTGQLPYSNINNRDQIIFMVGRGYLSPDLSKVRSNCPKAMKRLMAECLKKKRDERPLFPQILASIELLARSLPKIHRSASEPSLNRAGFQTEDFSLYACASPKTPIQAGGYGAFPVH

Row | SMILES | Tmax [1] | Cmax [2] | GI50 [3] | bioavailability [4] | IC50 [5] | half-life [6] | IC50 [7] | GI50 [8] | GI50 [9] | fold change (FC) [10] | bioavailability [11] | Stability [12] | Tmax [13] | Stability [14] | half-life [15] | Cmax [16] | Ratio [17]
1 | Cc1ccc(-n2nc(C(C)(C)C)cc2NC(=O)Nc2ccc(Oc3ccnc4[nH]c(=O)n(C)c34)cc2)cc1 | 1 h | 39.6 µM | 0.066 µM | 34% | 0.202 µM | 3.4 h | 0.09 µM |  |  |  |  |  |  |  |  |  | 
2 | Cc1ccc(-n2nc(C(C)(C)C)cc2NC(=O)Nc2ccc(Oc3ccnc4c3[nH]c(=O)n4C)cc2)cc1 |  |  |  |  | 3 µM |  | 0.036 µM | 0.052 µM |  |  |  |  |  |  |  |  | 
3 | CC(C)(C)c1cc(NC(=O)Nc2ccc(Oc3ccnc4[nH]c(=O)[nH]c34)cc2F)n(-c2ccccc2)n1 | 0.25 h | 15 µM | 0.039 µM | 24% | 0.075 µM | 2.8 h | 0.135 µM |  | 0.66 µM | 17 |  |  |  |  |  |  | 
4 | Cn1c(=O)[nH]c2nccc(Oc3ccc(NC(=O)Nc4cc(C(C)(C)C)nn4-c4ccccc4)c4ccccc34)c21 |  |  | 0.024 µM |  | 0.251 µM |  | 0.019 µM |  | 1.2 µM | 49 | 33% | < 30% | 1.5 h | < 30% | 1.91 h | 35.5 µM | 
5 | Cc1ccc(-n2nc(C(C)(C)C)cc2NC(=O)Nc2ccc(Oc3ccnc4[nH]c(=O)n(C)c34)c3ccccc23)cc1 | 1 h | 43.3 µM | 0.016 µM | 43% | 2.28 µM | 8.4 h | 0.026 µM |  |  |  |  | < 30% |  | < 30% |  |  | 
6 | Cc1ccc(-n2nc(C(C)(C)C)cc2NC(=O)Nc2ccc(Oc3ccnc4[nH]c(=O)[nH]c34)cc2F)cc1 | 1.5 h | 7.42 µM | 0.046 µM | 7% | 0.11 µM | 5.3 h | 0.04 µM |  | 0.79 µM | 17 |  |  |  |  |  |  | 
7 | CC(C)(C)c1cc(NC(=O)Nc2ccc(Oc3ccnc4[nH]c(=O)[nH]c34)cc2)n(-c2ccccc2)n1 |  |  | 0.39 µM |  | 0.094 µM |  | 0.62 µM |  | 3.2 µM | 8 |  |  |  |  |  |  | 
8 | Cc1ccc(-n2nc(C(C)(C)C)cc2NC(=O)Nc2ccc(Oc3ccnc4[nH]c(=O)[nH]c34)cc2)cc1 |  |  | 0.3 µM |  | 0.142 µM |  | 0.42 µM |  |  |  | 6.5% |  | 0.5 h |  | 4 h | 3.67 µM | 12
9 | CNC(=O)c1cc(Oc2ccc(NC(=O)Nc3ccc(Cl)c(C(F)(F)F)c3)cc2)ccn1 [SORAFENIB] |  |  |  |  |  |  |  |  | 4.5 µM | 1 |  |  |  |  |  |  | 
